The values that follow come from ChEMBL document CHEMBL4477202, “Synthesis and evaluation of duocarmycin SA analogs incorporating the methyl 1,2,8,8a-tetrahydrocyclopropa[c]imidazolo[4,5-e]indol-4-one-6-carboxylate (CImI) alkylation subunit” (Bioorg Med Chem, 2016).

Activity calls are given as the source filed them. The calls are words filed in the database; no cut-off is given here.

A word on the IC50: it is the concentration that gives 50% inhibition.

The test system of assay [1] is Betapolyomavirus macacae. The assay is described as follows: Induction of alkylation at Simian virus 40 150-bp DNA w794 after 24 hrs by PAGE and autoradiography method. An outline of the steps:
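Labelled w794 DNA incubated with agent at 23 °C for 24 h. Unbound agent removed by EtOH precipitation, then thermolysis at 100 °C for 30 min to cleave strands at alkylation sites. Fragments resolved by 8% denaturing PAGE and read by autoradiography, alongside untreated control DNA and Sanger G, C, A, T sequencing lanes.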

The next assay relates to L1210. The assay is described as follows: Cytotoxicity against mouse L1210 cells assessed as cell growth inhibition. Format: functional, cell-based.
A short description of assay [2]: Solvolysis reactivity of the compound in phosphate buffer assessed as half life at pH 3 upto 187 hrs by UV spectrophotometry. An outline of the steps: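 UV spectra taken hourly for the first 8 h, then every 12 h, over 0–187 h until absorbance stopped changing. Rate constant and t1/2 derived from initial (A_i) and final (A_f) absorbance.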
Assay [3] is described as follows: Solvolysis reactivity of the compound in presence of Pb(acac)2 at 23 degC in MeoH solution by UV spectrophotometry.
A short description of assay [4]: Solvolysis reactivity of the compound in presence of Ni(acac)2 at 23 degC in MeoH solution by UV spectrophotometry.
The nature of assay [5]: Solvolysis reactivity of the compound in presence of Cd(acac)2 at 23 degC in MeoH solution by UV spectrophotometry.
The nature of assay [6]: Solvolysis reactivity of the compound in phosphate buffer at pH 7 upto 187 hrs by UV spectrophotometry.
The nature of assay [7]: Solvolysis reactivity of the compound in presence of Zn(acac)2 at 23 degC in MeoH solution by UV spectrophotometry.
The nature of assay [8]: Solvolysis reactivity of the compound in presence of Cu(acac)2 at 23 degC in MeoH solution by UV spectrophotometry.
Assay [9] concerns Betapolyomavirus macacae. The assay is described as follows: Induction of alkylation at Simian virus 40 150-bp DNA w794 at 10^-5 to 10^-7/M after 24 hrs by PAGE and autoradiography method. The essentials:
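w794 DNA incubated with agent at 23 °C for 24 h. Unbound agent was removed by EtOH precipitation, then the DNA was heated at 100 °C for 30 min to cleave strands at alkylated sites. Fragments were resolved by 8% denaturing PAGE against Sanger G, C, A and T sequencing lanes and untreated control DNA, and detected by autoradiography.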

A short description of assay [10]: Solvolysis reactivity of the compound in aqueous buffer assessed as solvolytic rate constant at pH 2 by UV spectrophotometry.
Assay [11] is described as follows: Solvolysis reactivity of the compound in aqueous buffer assessed as half life at pH 2 by UV spectrophotometry.

For `COC(=O)c1cc2c([nH]1)C(=O)C=C1N(C(=O)c3cc4cc(OC)c(OC)c(OC)c4[nH]3)C[C@H]3C[C@]123`, the outcome with Betapolyomavirus macacae [1] was Active.

With `COC(=O)c1nc2c([nH]1)C(=O)C=C1N(C(=O)c3cc4cc(NC(=O)c5cc6ccccc6[nH]5)ccc4[nH]3)C[C@@H]3C[C@@]123`, the IC50 in the assay with L1210 turned out to be 0.7 nM.

Take `COC(=O)c1nc2c([nH]1)C(=O)C=C1N(C(=O)c3cc4cc(OC)c(OC)c(OC)c4[nH]3)C[C@H]3C[C@]123`: in the assay with Betapolyomavirus macacae [1], the outcome was inactive. Further, the IC50 in the assay on L1210 stood at 0.05 nM.

In the case of `COC(=O)c1cc2c([nH]1)C(=O)C=C1N(C(=O)OC(C)(C)C)CC3CC123` (stereo unspecified), the T1/2 in assay [2] turned out to be 177 h. The Stability entry in assay [3], in assay [4], in assay [5], in assay [6], in [7] and in [8] was “Stable” throughout.

Take `COC(=O)c1cc2c([nH]1)C(=O)C=C1N(C(=O)c3cc4cc(NC(=O)c5cc6ccccc6[nH]5)ccc4[nH]3)C[C@@H]3C[C@@]123`: the IC50 with L1210 stood at 0.15 nM.

Turning to `COC(=O)c1nc2c([nH]1)C(=O)C=C1N(C(=O)OC(C)(C)C)C[C@H]3C[C@]123`, the IC50 with L1210 came to 70 nM.

Turning to `COC(=O)c1nc2c([nH]1)C(=O)C=C1N(C(=O)c3cc4cc(NC(=O)c5cc6ccccc6[nH]5)ccc4[nH]3)C[C@H]3C[C@]123`, in the assay with L1210, the IC50 was determined as 0.04 nM.

As to `COC(=O)c1nc2c([nH]1)C(=O)C=C1N(C(=O)c3cc4cc(OC)c(OC)c(OC)c4[nH]3)C[C@@H]3C[C@@]123`, the IC50 with L1210 was 2.2 nM.

Take `COC(=O)c1cc2c([nH]1)C(=O)C=C1N(C(=O)c3cc4cc(NC(=O)c5cc6ccccc6[nH]5)ccc4[nH]3)C[C@H]3C[C@]123`: the IC50 in the assay with L1210 amounted to 0.004 nM.

Take `COC(=O)c1nc2c3c(cc(O)c2[nH]1)N(C(=O)c1cc2cc(OC)c(OC)c(OC)c2[nH]1)C[C@H]3CCl`: the result in the assay with Betapolyomavirus macacae [9] was Active.

In the case of `Cc1c[nH]c2c1[C@@]13C[C@@H]1CN(C(=O)OC(C)(C)C)C3=CC2=O`, the K in assay [10] amounted to 5.26 ×10⁻⁶ /s. Besides, in assay [11], the T1/2 amounted to 37 h.

In the case of `COC(=O)c1nc2c([nH]1)C(=O)C=C1N(C(=O)OC(C)(C)C)CC3CC123` (stereo unspecified), the T1/2 in [2] stood at 34.7 h. Moreover, the Stability result in assay [3], in assay [4], in assay [5], in assay [7] and in [8] was “Stable” throughout.

Consider `COC(=O)c1nc2c([nH]1)C(=O)C=C1N(C(=O)OC(C)(C)C)C[C@@H]3C[C@@]123`, for which, in the assay on L1210, the IC50 came out at 1100 nM.
